Consider 17 molecules from ChEMBL document CHEMBL1153417, “5,7,8-Trimethyl-benzopyran and 5,7,8-trimethyl-1,4-benzoxazine aminoamide derivatives as novel antiarrhythmics against ischemia-reperfusion injury” (J Med Chem, 2009).

Each structure is given as a SMILES string. The source made the active and inactive calls. No cut-off for these calls is given here.

Data set [1] concerns Heart. The data set is described as follows: Antiarrhythmic activity in ischemia-reperfusion injury exposed Wistar rat heart assessed as arrhythmia score at 1 uM. In kind it is functional. The method, boiled down:
(§1)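 Rat hearts were taken under pentobarbital (30-40 mg per animal) after iv heparin. They were perfused by Langendorff at 90 cm H2O with oxygenated KHB buffer (pH 7.2, 11 mmol l-1 glucose) at 37 °C. After 20 min equilibration came 15 min ischemia (glucose-free KHB with 10 mM Tris-HCl, N2-equilibrated), then 60 min reperfusion. Compound was present for the last 5 min of ischemia and through reperfusion; n = 3-5.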

In data set [2] the test system is Heart. The data set is described as follows: Antiarrhythmic activity in ischemia-reperfusion injury exposed Wistar rat heart assessed as premature ventricular beats at 1 uM relative to untreated control. Format: functional. The essentials:
as §1

Data set [3] concerns Heart. The data set can be described thus: Antioxidant activity in ischemia-reperfusion injury exposed Wistar rat heart assessed as malondialdehyde level per gram of wet tissue at 1 uM by thiobarbituric acid test. In kind it is functional. The method, boiled down:
as §1

Data set [4] has as its system Heart. The data set can be described thus: Antioxidant activity in ischemia-reperfusion injury exposed Wistar rat heart assessed as reduction of malondialdehyde level at 2 uM by thiobarbituric acid test relative to control. Format: functional. Details: scale not given: the % may be the effect or the level left. The method, boiled down: as §1
Data set [5] is filed under the species Oryctolagus cuniculus. The data set can be described thus: Electrophysiological effect in New Zealand rabbit right ventricular papillary muscle assessed as increase in conduction time at 5 uM at 1 Hz stimulation frequency. Format: functional, tissue-based. To be noted: Muscle tissue. The essentials: (§2)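 Right ventricular papillary muscle tips were superfused at 37 °C with bicarbonate solution (pH 7.35-7.40, 95% O2/5% CO2). They were paced at 1 Hz (1000 ms cycle length) with 1 ms constant-current pulses through a bipolar platinum electrode. Transmembrane potentials were recorded by conventional microelectrodes, and RP, CT, APA, Vmax, APD50 and APD90 were measured automatically.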

A short description of data set [6]: Electrophysiological effect in New Zealand rabbit right ventricular papillary muscle assessed as action potential duration measured at 90% repolarization at 5 uM at 1 Hz stimulation frequency. Format: functional, Oryctolagus cuniculus, Muscle tissue. The method, boiled down:
as §2

Data set [7] in a line: Electrophysiological effect in New Zealand rabbit right ventricular papillary muscle assessed as action potential amplitude at 5 uM at 1 Hz stimulation frequency. In kind it is functional, Oryctolagus cuniculus, Muscle tissue. The essentials:
as §2

Data set [8] is described as follows: Electrophysiological effect in New Zealand rabbit right ventricular papillary muscle assessed as action potential duration measured at 50% repolarization at 5 uM at 1 Hz stimulation frequency. In kind it is functional, Oryctolagus cuniculus, Muscle tissue. The essentials:
as §2

Data set [9] is described as follows: Electrophysiological effect in New Zealand rabbit right ventricular papillary muscle assessed as maximal rate of depolarization at 5 uM at 1 Hz stimulation frequency. Format: functional, Oryctolagus cuniculus, Muscle tissue. The method, boiled down:
as §2

Data set [10] is filed under the species Oryctolagus cuniculus. The data set is described as follows: Electrophysiological effect in New Zealand rabbit right ventricular papillary muscle assessed as resting membrane potential at 5 uM at 1 Hz stimulation frequency. In kind it is functional, tissue-based. To be noted: Muscle tissue. The essentials:
as §2

The test system of data set [11] is Heart. The data set is described as follows: Antioxidant activity in ischemia-reperfusion injury exposed Wistar rat heart assessed as reduction of malondialdehyde level at 1 uM by thiobarbituric acid test relative to control. Format: functional. Details: scale not given: the % may be the effect or the level left. The method, boiled down: as §1
In data set [12] the test system is Heart. The data set can be described thus: Toxicity in ischemia-reperfusion injury exposed Wistar rat heart assessed as induction of ventricular tachycardia at 1 uM. In kind it is tissue-based. The method, boiled down:
as §1

Data set [13] concerns Heart. The data set is described as follows: Toxicity in ischemia-reperfusion injury exposed Wistar rat heart assessed as induction of ventricular fibrillation at 1 uM. Format: tissue-based. The essentials:
as §1

A short description of data set [14]: Electrophysiological effect in New Zealand rabbit right ventricular papillary muscle assessed as action potential duration measured at 50% repolarization at 20 uM at 1 Hz stimulation frequency. In kind it is functional, Oryctolagus cuniculus, Muscle tissue. The essentials: as §2
A short description of data set [15]: Electrophysiological effect in New Zealand rabbit right ventricular papillary muscle assessed as action potential amplitude at 20 uM at 1 Hz stimulation frequency. In kind it is functional, Oryctolagus cuniculus, Muscle tissue. The method, boiled down:
as §2

Data set [16] can be described thus: Electrophysiological effect in New Zealand rabbit right ventricular papillary muscle assessed as maximal rate of depolarization at 20 uM at 1 Hz stimulation frequency. Format: functional, Oryctolagus cuniculus, Muscle tissue. The method, boiled down: as §2
Data set [17] is filed under the species Oryctolagus cuniculus. The data set can be described thus: Electrophysiological effect in New Zealand rabbit right ventricular papillary muscle assessed as resting membrane potential at 20 um at 1 Hz stimulation frequency. In kind it is functional, tissue-based. To be noted: Muscle tissue. The essentials: as §2
Data set [18] can be described thus: Electrophysiological effect in New Zealand rabbit right ventricular papillary muscle assessed as action potential duration measured at 90% repolarization at 20 uM at 1 Hz stimulation frequency. Format: functional, Oryctolagus cuniculus, Muscle tissue. The method, boiled down:
as §2

Data set [19] concerns Heart. The data set can be described thus: Antiarrhythmic activity in ischemia-reperfusion injury exposed Wistar rat heart assessed as premature ventricular beats at 100 uM relative to untreated control. Format: functional. The method, boiled down:
as §1

The test system of data set [20] is Heart. The data set is described as follows: Antiarrhythmic activity in ischemia-reperfusion injury exposed Wistar rat heart assessed as premature ventricular beats at 30 uM relative to untreated control. Format: functional. The method, boiled down: as §1

As for `CCN(CC)CC(=O)N1CC(c2ccccc2)Oc2c(C)c(C)c(OC)c(C)c21` (configuration not stated), the Activity was found to be 1 with Heart [1], 2.8% in the data set on Heart [2] and 136 ng/g in the data set on Heart [3].
As for `CCN(CC)CC(=O)Nc1c(C)cccc1C` [LIDOCAINE], the Activity in the data set on Heart [1] amounted to 1; with Heart [2], 3.1%; in the data set on Heart [3] it was 160 ng/g.
Turning to `CCN(CC)CC(=O)N1CC(c2ccccc2)Oc2c(C)c(C)cc(C)c21` (configuration not stated), the Activity with Heart [4] worked out at 48%; in [6] it was 210.9 ms; in data set [7] it was 115.1 mV; in the data set with Heart [1] it was 1; in data set [8] it was 175.6 ms; in the data set on Heart [2] it was 0.5%. Besides, the Activity in data set [9] was 174.5 V/s; in the data set listed under Oryctolagus cuniculus [10], -82.7 mV; with Heart [3] it was 120 ng/g. The outcome in the data set filed under Oryctolagus cuniculus [5] was Active.
On to `CCN(CC)CC(=O)N1CC(C)(C)Oc2c(C)c(C)c(Cl)c(C)c21`, for which the Activity in data set [6] was found to be 214.4 ms; in data set [7], 116.2 mV; in the data set with Heart [1] it was 5.7; in data set [8] it was 171.6 ms; in the data set on Heart [2], 2.1%; in [9], 188.4 V/s. In addition, the Activity in the data set listed under Oryctolagus cuniculus [10] was -85.3 mV; in the data set on Heart [3], 143 ng/g.
For `CCN(CC)CC(=O)N1C[C@H](c2ccccc2)Oc2c(C)c(C)c(Cl)c(C)c21`, the Activity with Heart [1] was 4.3; with Heart [2], 1.5%; with Heart [11] it was 50%; in the data set on Heart [12], “Toxic”; in the data set on Heart [3] it was 106 ng/g; in the data set with Heart [13], “Toxic”.
`Cc1cccc(C)c1OCC(C)N` (configuration not stated) [MEXILETINE]: the Activity in data set [14] is 141 ms; in [15] it was 105.9 mV; in data set [16] it was 190.3 V/s; in the data set listed under Oryctolagus cuniculus [17], -85.7 mV; in [18], 180.9 ms.
Regarding `CCN(CC)CC(=O)N1CCOc2c(C)c(C)c(Cl)c(C)c21`, the Activity was determined as 29% in the data set with Heart [4], 1 with Heart [1], 3.9% in the data set on Heart [2] and 163 ng/g in the data set with Heart [3].
Take `CCN(CC)CC(=O)N1C[C@@H](c2ccccc2)Oc2c(C)c(C)c(Cl)c(C)c21`: the Activity was 1 in the data set with Heart [1], 0.8% with Heart [2] and 153 ng/g in the data set with Heart [3].
As for `CCN(CC)CC(=O)N1CCOc2c(C)c(C)cc(C)c21`, the Activity in the data set with Heart [4] was found to be 34%; in data set [6] it was 236.8 ms; in data set [7], 111.9 mV; in the data set with Heart [1] it was 1.3; in data set [8], 192.3 ms; in the data set with Heart [2], 3.4%. Further, the Activity in data set [9] was 200.2 V/s; in the data set listed under Oryctolagus cuniculus [10], -85.8 mV; with Heart [3] it was 152 ng/g.
In the case of `CC(C)NCC(O)c1ccc(NS(C)(=O)=O)cc1` (configuration not stated) [SOTALOL], the Activity in [14] is 219.9 ms; in [15] it was 109.5 mV; in data set [16], 202.4 V/s; in the data set filed under Oryctolagus cuniculus [17], -85.9 mV; in data set [18], 275 ms.
Regarding `CCN(CC)CC(=O)N1CC(C)(C)Oc2c(C)c(C)cc(C)c21`, the outcome in the data set filed under Oryctolagus cuniculus [5] was Active. For the same molecule, the Activity amounted to 179.5 ms in [6]; 108.4 mV in [7]; 5.1 in the data set with Heart [1]; 147.1 ms in data set [8]; 1.6% in the data set with Heart [2]; 175.4 V/s in data set [9]. The Activity in the data set filed under Oryctolagus cuniculus [10] was -85.9 mV; with Heart [3], 160 ng/g.
For the molecule `CCCCCCC1(C)CC(NC(=O)CN(CC)CC)c2c(C)c(O)c(C)c(C)c2O1` (configuration not stated), the results for the Activity in the data set with Heart [19] and with Heart [20] were 9% and 10%, respectively.
As to `CCOC(=O)C1(C)CN(C(=O)CN(CC)CC)c2c(C)c(Cl)c(C)c(C)c2O1` (configuration not stated), the result in the data set filed under Oryctolagus cuniculus [5] was Active. The Activity in data set [6] was 159.5 ms; in data set [7] it was 105.1 mV; in data set [8], 107.7 ms; in data set [9], 184.7 V/s; in the data set filed under Oryctolagus cuniculus [10], -81.5 mV.
On to `CCOC(=O)C1(C)CN(C(=O)CN(CC)CC)c2c(C)cc(C)c(C)c2O1` (configuration not stated), for which the Activity with Heart [4] was 61%; in data set [6] it was 201.2 ms; in data set [7], 110.9 mV; in the data set on Heart [1], 1; in data set [8] it was 161.7 ms; in the data set on Heart [2], 3%. The Activity in data set [9] is 171.9 V/s; in the data set listed under Oryctolagus cuniculus [10] it was -86.6 mV; in the data set on Heart [3], 88.6 ng/g. In addition, in the data set listed under Oryctolagus cuniculus [5], the result was Active.
`CCN(CC)CC(=O)N1CC(c2ccccc2)Oc2c(C)c(C)c(Cl)c(C)c21` (configuration not stated): the values for the Activity in the data set with Heart [1], in the data set with Heart [2] and in the data set with Heart [3] were 1, 1% and 118 ng/g, respectively.
`CCN(CC)CC(=O)NC1CC(C)(C)Oc2c(C)c(C)c(O)c(C)c21` (configuration not stated): the Activity in the data set with Heart [19] was 8%; in the data set with Heart [20], 9%.
As for `CCN(CC)CC(=O)NC1CC(c2ccccc2)Oc2c(C)c(C)c(O)c(C)c21` (configuration not stated), the Activity in the data set with Heart [4] was 45%; with Heart [1], 3.6; in the data set with Heart [2], 4.3%; in the data set on Heart [3], 129 ng/g.
